In ChEMBL document CHEMBL1149311, “Synthesis and antitumor activity of methyltriazene prodrugs simultaneously releasing DNA-methylating agents and the antiresistance drug O(6)-benzylguanine” (J Med Chem, 2004):

Tests used:
HL-60 = assay: Antitumor activity against human HL60 cells; assay type: functional
How it was run: (§1)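 Tested in the NCI in vitro disease-oriented human tumor cell screen. The endpoints are IC50 (molar concentration giving 50% growth inhibition), TGI (total growth inhibition) and LC50 (50% net cell death). The maximal concentration tested was 100 μM. Subpanel values are means of several individual cell lines.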

K562 = assay: Antitumor activity against human K562 cells; assay type: functional; how it was run: as §1
RPMI-8226 = assay: Antitumor activity against human RPMI8226 cells; assay type: functional; how it was run: as §1
EKVX = assay: Antitumor activity against human EKVX cells; assay type: functional; how it was run: as §1
NCI-H23 = assay: Antitumor activity against human NCI-H23 cells; assay type: functional; how it was run: as §1
NCI-H322M = assay: Antitumor activity against human NCI-H322M cells; assay type: functional; how it was run: as §1
NCI-H460 = assay: Antitumor activity against human NCI-H460 cells; assay type: functional; how it was run: as §1
COLO 205 = assay: Antitumor activity against human COLO 205 cells; assay type: functional; how it was run: as §1
HCT-15 = assay: Antitumor activity against human HCT15 cells; assay type: functional; how it was run: as §1
KM12 = assay: Antitumor activity against human KM12 cells; assay type: functional; how it was run: as §1
SF-268 = assay: Antitumor activity against human SF268 cells; assay type: functional; how it was run: as §1
SF-539 = assay: Antitumor activity against human SF539 cells; assay type: functional; how it was run: as §1
SNB-19 = assay: Antitumor activity against human SNB19 cells; assay type: functional; how it was run: as §1
SNB-75 = assay: Antitumor activity against human SNB75 cells; assay type: functional
How it was run: (§2)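 NCI in vitro disease-oriented tumour cell line screen. Read-outs are IC50 (molar concentration giving 50% growth inhibition), TGI (molar concentration giving total inhibition of net growth) and LC50 (molar concentration giving 50% net cell death). The maximal concentration tested was 100 μM.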

U-251 = assay: Antitumor activity against human U251 cells; assay type: functional; how it was run: as §2
[1] = Antitumor activity against human LOX IMV1 cells; assay type: functional, cell-based; how it was run: as §1
SK-MEL-2 = assay: Antitumor activity against human SK-MEL-2 cells; assay type: functional; how it was run: as §1
SK-MEL-5 = assay: Antitumor activity against human SK-MEL-5 cells; assay type: functional; how it was run: as §1
UACC-257 = assay: Antitumor activity against human UACC257 cells; assay type: functional; how it was run: as §2
UACC-62 = assay: Antitumor activity against human UACC62 cells; assay type: functional; how it was run: as §2
OVCAR-3 = assay: Antitumor activity against human OVCAR-3 cells; assay type: functional; how it was run: as §1
OVCAR-8 = assay: Antitumor activity against human OVCAR8 cells; assay type: functional; how it was run: as §1
SK-OV-3 = assay: Antitumor activity against human SKOV3 cells; assay type: functional; how it was run: as §1
786-0 = assay: Antitumor activity against human 786-0 cells; assay type: functional; how it was run: as §1
CAKI-1 = assay: Antitumor activity against human CAKI1 cells; assay type: functional; how it was run: as §1
TK-10 = assay: Antitumor activity against human TK10 cells; assay type: functional; how it was run: as §2
DU-145 = assay: Antitumor activity against human DU145 cells; assay type: functional; how it was run: as §1
MCF7 = assay: Antitumor activity against human MCF7 cells; assay type: functional; how it was run: as §1
MDA-MB-231 = assay: Antitumor activity against human MDA-MB-231 cells; assay type: functional; how it was run: as §1
MDA-MB-435 = assay: Antitumor activity against human MDA-MB-435 cells; assay type: functional; how it was run: as §1
T47D = assay: Antitumor activity against human T47D cells; assay type: functional; how it was run: as §2
[2] = Half life of hydrolysis in deuterated phosphate buffer at pD 7.8; details: deuterated phosphate buffer, pH 7.8
SK-MEL-28 = assay: Antitumor activity against human SK-MEL-28 cells; assay type: functional; how it was run: as §1
NCI [3] = assay: Antitumor activity against human NCI leukemia cell line panel; assay type: functional, cell-based; how it was run: as §1
[4] = test system: Non-small cell lung cancer cell line; assay: Antitumor activity against human NCI non-small cell lung cancer cell line panel; assay type: functional, cell-based; how it was run: as §1
NCI [5] = assay: Antitumor activity against human NCI CNS cancer cell line panel; assay type: functional, cell-based; how it was run: as §1
carcinoma cell line = assay: Antitumor activity against human NCI ovarian carcinoma cell line panel; assay type: functional, cell-based; how it was run: as §1
NCI [6] = assay: Antitumor activity against human NCI renal cancer cell line panel; assay type: functional, cell-based; how it was run: as §1
NCI [7] = assay: Antitumor activity against human NCI breast cancer cell line panel; assay type: functional, cell-based; how it was run: as §1
HOP-92 = assay: Antitumor activity against human HOP92 cells; assay type: functional; how it was run: as §1
OVCAR-5 = assay: Antitumor activity against human OVCAR5 cells; assay type: functional; how it was run: as §1
[8] = read-out: Log LC50 (the source's name) (converted)

CN(/N=N/c1nc(OCc2ccccc2)c2nc[nH]c2n1)C(=O)N(C)/N=N/c1nc(OCc2ccccc2)c2nc[nH]c2n1
GI50 (HL-60): 63.1 µM | CC50 (HL-60; [8]): > 100 µM | TGI (HL-60; read-out: Log TGI (converted)): > 100 µM | GI50 (K562): 75.9 µM | CC50 (K562; [8]): > 100 µM | TGI (K562; read-out: Log TGI (converted)): > 100 µM | GI50 (RPMI-8226): 38 µM | CC50 (RPMI-8226; [8]): > 100 µM | TGI (RPMI-8226; read-out: Log TGI (converted)): > 100 µM | GI50 (EKVX): 38 µM | CC50 (EKVX; [8]): > 100 µM | TGI (EKVX; read-out: Log TGI (converted)): > 100 µM | GI50 (NCI-H23): 34.7 µM | LC50 (50% net cell kill) (NCI-H23): > 100 µM | TGI (NCI-H23; read-out: Log TGI (converted)): > 100 µM | GI50 (NCI-H322M): 41.7 µM | CC50 (NCI-H322M; [8]): > 100 µM | TGI (NCI-H322M; read-out: Log TGI (converted)): > 100 µM | GI50 (NCI-H460): 26.3 µM | CC50 (NCI-H460; [8]): > 100 µM | TGI (NCI-H460; read-out: Log TGI (converted)): > 100 µM | GI50 (COLO 205): 37.2 µM | CC50 (COLO 205; [8]): > 100 µM | TGI (COLO 205; read-out: Log TGI (converted)): > 100 µM | GI50 (HCT-15): 35.5 µM | CC50 (HCT-15; [8]): > 100 µM | TGI (HCT-15; read-out: Log TGI (converted)): > 100 µM | GI50 (KM12): 85.1 µM | CC50 (KM12; [8]): > 100 µM | TGI (KM12; read-out: Log TGI (converted)): > 100 µM | GI50 (SF-268): 47.9 µM | CC50 (SF-268; [8]): > 100 µM | TGI (SF-268; read-out: Log TGI (converted)): > 100 µM | GI50 (SF-539): 38 µM | CC50 (SF-539; [8]): > 100 µM | TGI (SF-539; read-out: Log TGI (converted)): > 100 µM | GI50 (SNB-19): > 100 µM | LC50 (SNB-19): > 100 µM | TGI (SNB-19; read-out: Log TGI (converted)): > 100 µM | GI50 (SNB-75): > 100 µM | CC50 (SNB-75; [8]): > 100 µM | TGI (SNB-75; read-out: Log TGI (converted)): > 100 µM | GI50 (U-251): 50.1 µM | CC50 (U-251; [8]): > 100 µM | TGI (U-251; read-out: Log TGI (converted)): > 100 µM | GI50 [1]: 37.2 µM | CC50 [1, 8]: > 100 µM | TGI ([1]; read-out: Log TGI (converted)): > 100 µM | GI50 (SK-MEL-2): 64.6 µM | CC50 (SK-MEL-2; [8]): > 100 µM | TGI (SK-MEL-2; read-out: Log TGI (converted)): > 100 µM | GI50 (SK-MEL-5): 20.9 µM | CC50 (SK-MEL-5; [8]): > 100 µM | TGI (SK-MEL-5; read-out: Log TGI (converted)): 61.7 µM | GI50 (UACC-257): 55 µM | CC50 (UACC-257; [8]): > 100 µM | TGI (UACC-257; read-out: Log TGI (converted)): > 100 µM | GI50 (UACC-62): 30.9 µM | CC50 (UACC-62; [8]): > 100 µM | TGI (UACC-62; read-out: Log TGI (converted)): > 100 µM | GI50 (OVCAR-3): 34.7 µM | LC50 (OVCAR-3): > 100 µM | TGI (OVCAR-3; read-out: Log TGI (converted)): > 100 µM | GI50 (OVCAR-8): 51.3 µM | LC50 (concentration giving 50% net cell death) (OVCAR-8): > 100 µM | TGI (OVCAR-8; read-out: Log TGI (converted)): > 100 µM | GI50 (SK-OV-3): 41.7 µM | CC50 (SK-OV-3; [8]): > 100 µM | TGI (SK-OV-3; read-out: Log TGI (converted)): > 100 µM | GI50 (786-0): 60.3 µM | LC50 (concentration giving 50% net cell death) (786-0): > 100 µM | TGI (786-0; read-out: Log TGI (converted)): > 100 µM | GI50 (CAKI-1): 17 µM | CC50 (CAKI-1; [8]): > 100 µM | TGI (CAKI-1; read-out: Log TGI (converted)): 63.1 µM | GI50 (TK-10): 26.9 µM | CC50 (TK-10; [8]): > 100 µM | TGI (TK-10; read-out: Log TGI (converted)): > 100 µM | GI50 (DU-145): 38.9 µM | CC50 (DU-145; [8]): > 100 µM | TGI (DU-145; read-out: Log TGI (converted)): > 100 µM | GI50 (MCF7): 42.7 µM | CC50 (MCF7; [8]): > 100 µM | TGI (MCF7; read-out: Log TGI (converted)): > 100 µM | GI50 (MDA-MB-231): 40.7 µM | CC50 (MDA-MB-231; [8]): > 100 µM | TGI (MDA-MB-231; read-out: Log TGI (converted)): > 100 µM | GI50 (MDA-MB-435): 49 µM | CC50 (MDA-MB-435; [8]): > 100 µM | TGI (MDA-MB-435; read-out: Log TGI (converted)): > 100 µM | GI50 (T47D): 39.8 µM | CC50 (T47D; [8]): > 100 µM | TGI (T47D; read-out: Log TGI (converted)): > 100 µM | half-life [2]: 7.17 h | GI50 (SK-MEL-28): > 100 µM | CC50 (SK-MEL-28; [8]): > 100 µM | TGI (SK-MEL-28; read-out: Log TGI (converted)): > 100 µM | IC50 (NCI [3]): 55 µM | TGI (NCI [3]): > 100 µM | CC50 (NCI [3]; read-out: LC50 (the source's name)): > 100 µM | IC50 [4]: 42 µM | TGI [4]: > 100 µM | IC50 (NCI [5]): 55 µM | TGI (NCI [5]): > 100 µM | IC50 (carcinoma cell line): 50 µM | TGI (carcinoma cell line): > 100 µM | IC50 (NCI [6]): 36 µM | TGI (NCI [6]): 87 µM | IC50 (NCI [7]): 39 µM | TGI (NCI [7]): > 100 µM | GI50 (HOP-92): 30.2 µM | CC50 (HOP-92; [8]): > 100 µM | TGI (HOP-92; read-out: Log TGI (converted)): > 100 µM | GI50 (OVCAR-5): 63.1 µM | CC50 (OVCAR-5; [8]): > 100 µM | TGI (OVCAR-5; read-out: Log TGI (converted)): > 100 µM
